# In ChEMBL document CHEMBL1144397, “Structure-based design: synthesis and biological evaluation of a series of novel cycloamide-derived HIV-1 protease inhibitors” (J Med Chem, 2005):
# Experiments:
# [1] = test system: MT2; assay: (§1) Compound tested for the inhibition of HIV-induced cytopathogenicity in MT-2 cells; type: functional, cell-based; settings: Homo sapiens
# Procedure, shortened: (§2)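 MT-2 cells (2 × 10^3/well) infected with 100 TCID50s of HIV-1LAI in presence of various agent concentrations; 37 °C for 7 days. Viability read by MTT (7.5 mg/mL in PBS), 2 h at 37 °C, formazan dissolved in acidified 2-propanol with 4% Triton X-100, OD 570 nm. IC50/IC75 from inhibition of cytopathogenicity; duplicate assays, mean of two or three.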
# [2] = test system: MT2; assay: as §1; type: functional; settings: Homo sapiens; procedure, shortened: as §2
# [3] = molecular target: Human immunodeficiency virus type 1 protease (Human immunodeficiency virus 1, UniProt Q72874); assay: Inhibitory activity against human immunodeficiency virus 1 protease
Structure (SMILES),IC50 [1] [nM],IC75 [2] [nM],Ki [3] [nM]
CC(C)(C)NC(=O)[C@@H]1C[C@@H]2CCCC[C@@H]2CN1C[C@@H](O)[C@H](Cc1ccccc1)NC(=O)[C@H](CC(N)=O)NC(=O)c1ccc2ccccc2n1,12,47,–
CC(C)CN(C[C@@H](O)[C@H](Cc1ccccc1)NC(=O)O[C@H]1CCOC1)S(=O)(=O)c1ccc(N)cc1,28,79,–
C=CCCCCC(NC(=O)c1cccc(O)c1OCCC=C)C(O)CN(CC(C)C)S(=O)(=O)c1ccc2c(c1)OCO2 (configuration not stated),–,–,20
COc1ccc(S(=O)(=O)N(CC(C)C)CC(O)C2CCCCCCCOc3c(O)cccc3C(=O)N2)cc1 (configuration not stated),–,–,1
CC(C)CN(CC(O)C1CCCCCCCCOc2c(O)cccc2C(=O)N1)S(=O)(=O)c1ccc2c(c1)OCO2 (configuration not stated),> 1000,> 1000,3
C=CCCCCC(NC(=O)c1cccc(O)c1OCC=C)C(O)CN(CC(C)C)S(=O)(=O)c1ccc(OC)cc1 (configuration not stated),–,–,12
C=CCCCCC(NC(=O)c1cccc(O)c1OCCC=C)C(O)CN(CC(C)C)S(=O)(=O)c1ccc(OC)cc1 (configuration not stated),> 1000,> 1000,2
COc1ccc(S(=O)(=O)N(CC(C)C)CC(O)C2CCCCCCCCOc3c(O)cccc3C(=O)N2)cc1 (configuration not stated),300,740,0.7
COc1ccc(S(=O)(=O)N(CC(C)C)CC(O)C2CCCCCCCCCOc3c(O)cccc3C(=O)N2)cc1 (configuration not stated),560,> 1000,2
CCCCCCCC(NC(=O)c1cccc(O)c1O)C(O)CN(CC(C)C)S(=O)(=O)c1ccc(OC)cc1 (configuration not stated),–,–,270
C=CCCCCC(NC(=O)c1cccc(O)c1OCCCC=C)C(O)CN(CC(C)C)S(=O)(=O)c1ccc(OC)cc1 (configuration not stated),–,–,9
COc1ccc(S(=O)(=O)N(CC(C)C)CC(O)C2CCCC/C=C\COc3c(O)cccc3C(=O)N2)cc1 (configuration not stated),–,–,2
